Laboratory results from ChEMBL document CHEMBL1145518, “Potent immune-modulating and anticancer effects of NKT cell stimulatory glycolipids” (2007).
Activity calls are given as the source filed them. The calls are words filed in the database; no cut-off is given here.

Tests used:
[1] = Induction of IFN-gamma secretion in human CD161+ CD3+ NKT cells at 10 ug/ml after 18 hrs relative to basal level; type: functional
Summary of the method: (§1)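 Human Vα24i NKT cell lines were expanded for 10 days on irradiated (3,000 rad) autologous immature DCs with 10 units/ml IL-2. The cells (1 × 10^5) were cocultured with 5 × 10^4 irradiated immature CD14+ DCs plus glycolipid at 10 μg/ml. Supernatants were collected at 18 h and read on a 22-plex Luminex bead panel. Triplicates, mean ± SD.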

[2] = Induction of IL12p40 secretion in human CD161+ CD3+ NKT cells at 10 ug/ml after 18 hrs relative to basal level; type: functional; summary of the method: as §1
[3] = Induction of RANTES secretion in human CD161+ CD3+ NKT cells at 10 ug/ml after 18 hrs relative to basal level; type: functional; summary of the method: as §1
[4] = Induction of MCP1 secretion in human CD161+ CD3+ NKT cells at 10 ug/ml after 18 hrs relative to basal level; type: functional; summary of the method: as §1
[5] = Induction of IL8 secretion in human CD161+ CD3+ NKT cells at 10 ug/ml after 18 hrs relative to basal level; type: functional; summary of the method: as §1
[6] = Induction of TNFalpha secretion in human CD161+ CD3+ NKT cells at 10 ug/ml after 18 hrs relative to basal level; type: functional; summary of the method: as §1
Mus musculus [7] = experiment: Increase in CD8/CD4 T cell ratio in BALB/c mouse at 2 ug, iv after 72 hrs by flow cytometry; type: functional, organism-based
TC1 = experiment: Antitumor activity in TC1 cells xenografted C57BL/6 mouse assessed as suppression of tumor growth at 2 ug, iv; type: functional, cell-based
Summary of the method: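 C57BL/6 mice (n = 5/group) were inoculated i.v. with TC-1 lung cancer cells. They were then treated i.v. with 2 μg glycolipid per mouse, or 100 μl of 1% DMSO, twice weekly for 4 weeks. Kaplan–Meier survival and body weight were followed, with tumor-free mice as an additional control.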

Mus musculus [8] = experiment: Induction of IL1-beta secretion in BALB/c mouse serum at 2 ug, iv after 18 hrs relative to control; type: functional
Summary of the method: (§2)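 BALB/c mice received an i.v. injection of 100 μl of glycolipid diluted to 20 μg/ml in saline from DMSO stock, with 1% DMSO as vehicle. Serum cytokines/chemokines were measured at 2 and 18 h after injection.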

Mus musculus [9] = experiment: Induction of IL2 secretion in BALB/c mouse serum at 2 ug, iv after 2 hrs relative to control; type: functional; summary of the method: as §2
Mus musculus [10] = experiment: Induction of IL12p70 secretion in BALB/c mouse serum at 2 ug, iv after 18 hrs relative to control; type: functional; summary of the method: as §2
Mus musculus [11] = experiment: Induction of IL12p40 secretion in BALB/c mouse serum at 2 ug, iv after 18 hrs relative to control; type: functional; summary of the method: as §2
Mus musculus [12] = experiment: Induction of RANTES secretion in BALB/c mouse serum at 2 ug, iv after 2 hrs relative to control; type: functional; summary of the method: as §2
Mus musculus [13] = experiment: Induction of MCP1 secretion in BALB/c mouse serum at 2 ug, iv after 2 hrs relative to control; type: functional; summary of the method: as §2
Mus musculus [14] = experiment: Induction of KC secretion in BALB/c mouse serum at 2 ug, iv after 2 hrs relative to control; type: functional; summary of the method: as §2
Mus musculus [15] = experiment: Induction of TNFalpha secretion in BALB/c mouse serum at 2 ug, iv after 18 hrs relative to control; type: functional; summary of the method: as §2
Mus musculus [16] = experiment: Induction of IL3 secretion in BALB/c mouse serum at 2 ug, iv after 2 hrs relative to control; type: functional; summary of the method: as §2
Mus musculus [17] = experiment: Induction of IL4 secretion in BALB/c mouse serum at 2 ug, iv after 2 hrs relative to control; type: functional; summary of the method: as §2
Mus musculus [18] = experiment: Induction of IL6 secretion in BALB/c mouse serum at 2 ug, iv after 2 hrs relative to control; type: functional; summary of the method: as §2
Mus musculus [19] = experiment: Induction of IL10 secretion in BALB/c mouse serum at 2 ug, iv after 18 hrs relative to control; type: functional; summary of the method: as §2
Mus musculus [20] = experiment: Induction of IL13 secretion in BALB/c mouse serum at 2 ug, iv after 2 hrs relative to control; type: functional; summary of the method: as §2
[21] = Induction of IL3 secretion in human CD161+ CD3+ NKT cells at 10 ug/ml after 18 hrs relative to basal level; type: functional; summary of the method: as §1
[22] = Induction of GM-CSF secretion in human CD161+ CD3+ NKT cells at 10 ug/ml after 18 hrs relative to basal level; type: functional; summary of the method: as §1
[23] = Induction of IL15 secretion in human CD161+ CD3+ NKT cells at 10 ug/ml after 18 hrs relative to basal level; type: functional; summary of the method: as §1
[24] = Induction of IL4 secretion in human CD161+ CD3+ NKT cells at 10 ug/ml after 18 hrs relative to basal level; type: functional; summary of the method: as §1
[25] = Induction of IL6 secretion in human CD161+ CD3+ NKT cells at 10 ug/ml after 18 hrs relative to basal level; type: functional; summary of the method: as §1
[26] = Induction of IL13 secretion in human CD161+ CD3+ NKT cells at 10 ug/ml after 18 hrs relative to basal level; type: functional; summary of the method: as §1
HeLa [27] = experiment: Activation of TCR in human HeLa cells overexpressing CD1d assessed as increase in CD3epsilon phosphorylation; type: cell-based
Summary of the method: (§3)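 Human HeLa, HeLa-CD1d or autologous immature DCs were loaded with glycolipid at 10 μg/ml, or DMSO, for 2 h. Then 3 × 10^5 naïve CD161+/CD3+ NKT cells were added; these were bead-isolated and kept in 100 units/ml IL-2. After 5–10 min the cells were washed and lysed at 4°C. Phospho-CD3ε, ERK1/2 (Thr-185/Tyr-187) and CREB (Ser-133) were read by Luminex bead assay as median fluorescence normalized to total protein, expressed as fold over 1% DMSO.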

dendritic [28] = experiment: Activation of TCR in human immature dendritic cells assessed as increase in CD3epsilon phosphorylation; type: cell-based; summary of the method: as §3
HeLa [29] = experiment: Activation of TCR in human HeLa cells overexpressing CD1d assessed as increase in ERK1/2 phosphorylation; type: cell-based; summary of the method: as §3
dendritic [30] = experiment: Activation of TCR in human immature dendritic cells assessed as increase in ERK1/2 phosphorylation; type: cell-based; summary of the method: as §3
HeLa [31] = experiment: Activation of TCR in human HeLa cells overexpressing CD1d assessed as increase in CREB phosphorylation; type: cell-based; summary of the method: as §3
dendritic [32] = experiment: Activation of TCR in human immature dendritic cells assessed as increase in CREB phosphorylation; type: cell-based; summary of the method: as §3
Mus musculus [33] = experiment: Activation of dendritic cells in BALB/c mouse at 2 ug, iv after 72 hrs by flow cytometry; type: functional, organism-based
Summary of the method: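 BALB/c mice (n = 4/group) were given 100 μl of glycolipid at 20 μg/ml in saline i.v., or 100 μl of 1% DMSO. Spleens were harvested after 72 h and splenocyte subsets counted by flow cytometry: mature DCs as CD11c+/CD80+/CD86+, activated NK as U5A2-13Ag+/CD3−/CD69+, activated NKT as U5A2-13Ag+/CD3+/CD69+. Assays were run in duplicate, mean ± SD.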

Row | SMILES | Activity [1] | Activity [2] | Activity [3] | Activity [4] | Activity [5] | Activity [6] | Activity (Mus musculus [7]) | Activity (TC1) | Activity (Mus musculus [8]) | Activity (Mus musculus [9]) | Activity (Mus musculus [10]) | Activity (Mus musculus [11]) | Activity (Mus musculus [12]) | Activity (Mus musculus [13]) | Activity (Mus musculus [14]) | Activity (Mus musculus [15]) | Activity (Mus musculus [16]) | Activity (Mus musculus [17]) | Activity (Mus musculus [18]) | Activity (Mus musculus [19]) | further results
1 | CCCCCCCCCCCCCCCCCCCCCCCCCC(=O)N[C@@H](CO[C@H]1O[C@H](CO)[C@H](O)[C@H](O)[C@H]1O)[C@H](O)[C@H](O)CCc1ccccc1 | 6.6 | 1.8 | 2.5 | 2 | 3 | 7.6 | Active | Active | 3.4 | 75.3 | 6.6 | 3.5 | 2.1 | 32.9 | 19.2 | 2.3 | 38.8 | 115 | 6.3 | 2.2 | Activity (Mus musculus [20]): 12.6; Activity [21]: 1.7; Activity [22]: 4.3; Activity [23]: 2.3; Activity [24]: 2.7; Activity [25]: 2.8; Activity [26]: 2.3; Activity (HeLa [27]): 7.3; Activity (dendritic [28]): 17.3; Activity (HeLa [29]): 6.6; Activity (dendritic [30]): 35; Activity (HeLa [31]): 41; Activity (dendritic [32]): 158; Activity (Mus musculus [33]): Active
2 | CCCCCCCCCCCCCCCCCCCCCCCCCC(=O)N[C@@H](CO[C@H]1O[C@H](CO)[C@H](O)[C@H](O)[C@H]1O)[C@H](O)[C@H](O)CCCCCCCCCCCCCC [RGI-7000] | 3.4 | 1.4 | 1.6 | 0.9 | 1.7 | 7.7 | Active | Active | 7.8 | 58.9 | 3.2 | 2.8 | 2.6 | 18.7 | 30.5 | 51 | 3 | 240 | 5.5 | 3.6 | Activity (Mus musculus [20]): 15.1; Activity [21]: 1.9; Activity [22]: 3.5; Activity [23]: 2.6; Activity [24]: 3.9; Activity [25]: 1.8; Activity [26]: 1.8; Activity (HeLa [27]): 7.3; Activity (dendritic [28]): 10.8; Activity (HeLa [29]): 6.6; Activity (dendritic [30]): 30; Activity (HeLa [31]): 32; Activity (dendritic [32]): 68; Activity (Mus musculus [33]): Active
